Measured values reported in ChEMBL document CHEMBL1153231, “Novel thioamide derivatives as neutral CB1 receptor antagonists” (Bioorg Med Chem Lett, 2010).
≈ marks a conversion by molar mass, not a printed value.

Tests used:
Cannabinoid receptor 1 = Cannabinoid receptor 1 (Homo sapiens, UniProt P21554); assay: Agonist activity at human CB1 receptor assessed as stimulation of [35S]GTPgammaS binding; format: functional
[1] = Aqueous solubility of the compound; format: physicochemical
[2] = Plasma concentration in mouse at 20 umol/kg, po after 2 hrs; format: ADME, organism-based
Procedure, shortened: (§1)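 Cafeteria-diet-induced obese mice were given repeated peroral doses. Plasma and brain tissue were sampled 0.5 h, 2 h and 6 h after the last dose, and after a 7-day washout. Levels of both the parent thioamide and its carboxamide counterpart were measured in the same samples. Plasma levels are per litre and brain levels per gram of tissue.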

[3] = Drug level in mouse brain at 20 umol/kg, po after 6 hrs; format: ADME, organism-based; procedure, shortened: as §1
[4] = Plasma concentration in mouse at 20 umol/kg, po after 7 days; format: ADME, organism-based; procedure, shortened: as §1
[5] = Drug level in mouse brain at 20 umol/kg, po after 2 hrs; format: ADME, organism-based; procedure, shortened: as §1
[6] = Plasma concentration in mouse at 20 umol/kg, po after 0.5 hrs; format: ADME, organism-based; procedure, shortened: as §1
[7] = Plasma concentration in mouse at 20 umol/kg, po after 6 hrs; format: ADME, organism-based; procedure, shortened: as §1
[8] = Drug level in mouse brain at 20 umol/kg, po after 0.5 hrs; format: ADME, organism-based; procedure, shortened: as §1
Mus musculus [9] = assay: Reduction in body weight of diet induced obese C57BL/6 mouse at 20-60 umol/kg after 1 week relative to control; format: functional; set-up: scale not given: the % may be the effect or the level left
Procedure, shortened: (§2)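 The test agents were given perorally to cafeteria-diet-induced obese mice over 1–3 weeks. Body weight was tracked as a percentage of initial body weight and compared with vehicle-treated animals.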

[10] = Drug level in mouse brain at 20 umol/kg, po after 7 days; format: ADME, organism-based; procedure, shortened: as §1
Mus musculus [11] = assay: Reduction in body weight of diet induced obese C57BL/6 mouse at 20 umol/kg after 1 to 3 weeks relative to control; format: functional; set-up: scale not given: the % may be the effect or the level left; procedure, shortened: as §2

Chain of Cannabinoid receptor 1 (P21554 whole entry): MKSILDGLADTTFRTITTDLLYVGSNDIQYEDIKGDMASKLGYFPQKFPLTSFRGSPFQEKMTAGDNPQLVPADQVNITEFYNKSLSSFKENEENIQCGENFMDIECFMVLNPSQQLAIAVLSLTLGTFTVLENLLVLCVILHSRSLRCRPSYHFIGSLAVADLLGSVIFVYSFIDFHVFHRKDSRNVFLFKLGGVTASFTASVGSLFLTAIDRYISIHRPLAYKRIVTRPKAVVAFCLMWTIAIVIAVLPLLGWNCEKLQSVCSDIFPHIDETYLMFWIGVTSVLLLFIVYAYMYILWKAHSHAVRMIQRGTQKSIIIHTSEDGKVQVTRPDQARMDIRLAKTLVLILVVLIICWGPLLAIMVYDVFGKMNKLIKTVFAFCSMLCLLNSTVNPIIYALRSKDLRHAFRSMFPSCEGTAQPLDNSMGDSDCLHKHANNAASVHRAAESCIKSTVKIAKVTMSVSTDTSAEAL

Structure (SMILES) | IC50 (Cannabinoid receptor 1) | solubility [1] | concentration at 2 h [2] | concentration at 6 h [3] | concentration at 168 h [4] | concentration at 2 h [5] | concentration at 0.5 h [6] | concentration at 6 h [7] | concentration at 0.5 h [8] | Activity (Mus musculus [9]) | concentration at 168 h [10] | Activity (Mus musculus [11])
O=C(NC1CCCCC1)c1cnc(-c2ccc(Cl)cc2)c(-c2ccc(Cl)cc2)n1 | 16.6 nM | < 0.1 µM |  |  |  |  |  |  |  |  |  | 
FC1(F)CCC(NC(=S)c2cnc(-c3ccc(Cl)cc3)c(-c3ccc(Cl)cc3)n2)CC1 | 4.5 nM | 6.6 µM (≈ 3.16 µg/mL) |  |  |  |  |  |  |  |  |  | 
COCc1nc(-c2ccc(Cl)cc2)c(-c2ccc(Cl)cc2)nc1C(=O)NC1CCC(F)(F)CC1 | 2.9 nM | < 0.1 µM | 153 nM | 0.07 µmol/g | 24 nM | 0.08 µmol/g | 136 nM | 148 nM | 0.05 µmol/g |  |  | 
COCc1nc(-c2ccc(Cl)cc2)c(-c2ccc(Cl)cc2)nc1C(=S)NC1CCC(F)(F)CC1 | 2.4 nM | < 0.1 µM | 604 nM | 0.14 µmol/g | 32 nM | 0.32 µmol/g | 403 nM | 137 nM | 0.18 µmol/g | 85% | 0.05 µmol/g | 
O=C(NC1CCC(F)(F)CC1)c1cnc(-c2ccc(Cl)cc2)c(-c2ccc(Cl)cc2)n1 | 5.3 nM | < 0.1 µM |  |  |  |  |  |  |  |  |  | 
S=C(NC1CCCCC1)c1cnc(-c2ccc(Cl)cc2)c(-c2ccc(Cl)cc2)n1 | 5.8 nM | 6.1 µM (≈ 2.7 µg/mL) |  |  |  |  |  |  |  |  |  | 
Cc1c(C(=O)NN2CCCCC2)nn(-c2ccc(Cl)cc2Cl)c1-c1ccc(Cl)cc1 [RIMONABANT] |  | < 1.1 µM | 1950 nM | 0.68 µmol/g |  | 1.69 µmol/g | 1360 nM | 900 nM | 1.11 µmol/g |  |  | 85%
